From ChEMBL document CHEMBL4610004, “Lipidated α/Sulfono-α-AA heterogeneous peptides as antimicrobial agents for MRSA” (Bioorg Med Chem, 2020)
In brackets after ≈: the same amount, converted by molar mass. Activity calls are given as the source filed them. No cut-off for these calls is given here.

Experiments:
Staphylococcus aureus [1] = assay: Antibacterial activity against methicillin-resistant Staphylococcus aureus ATCC 33591 assessed as reduction in bacterial growth incubated for 18 hrs by broth microdilution method; details: ATCC 33591, 18 h
[2] = Hemolytic activity in human RBC assessed as hemoglobin release incubated for 1 hr; type: ADME, cell-based, Erythrocyte; details: red blood cells (erythrocytes)
In short: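 Human red blood cells washed in PBS, pelleted at 1000g for 10 min, resuspended at 5% v/v. Compound serially diluted two-fold (50 µL) and mixed with 50 µL of the RBC suspension. Incubated 1 h at 37 °C, centrifuged 10 min at 3500 rpm, supernatant diluted with PBS, hemoglobin read at 540 nm. PBS defines 0% and 0.1% Triton X-100 defines 100% hemolysis. HC50 reported.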

[3] = Selectivity index, ratio of HC50 for human RBC to MIC for methicillin-resistant Staphylococcus aureus ATCC 33591; type: toxicity; details: red blood cells (erythrocytes)
In short: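 Selectivity = HC50 / MIC. For HC50, PBS-washed human RBCs (spun 1000g, 10 min) are diluted to 5% v/v and mixed 1:1 with twofold peptide dilutions. After 1 h at 37 °C, plates are spun and the diluted supernatant is read at 540 nm. PBS sets 0% and 0.1% Triton X-100 sets 100% hemolysis. MIC is by OD600 broth microdilution, 18 h, 37 °C.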

Staphylococcus aureus [4] = assay: Induction of cell membrane disruption in methicillin-resistant Staphylococcus aureus ATCC 33591 assessed as increase in depolarization measured for 30 mins by DiSC3 dye based fluorescence assay; type: organism-based
In short: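 Mid-log cells are washed in 5 mM HEPES then 5 mM glucose. They are resuspended (10⁸ CFU/mL) in HEPES/glucose/KCl 1:1:1 with 2 µM DiSC3. Fluorescence (ex 622, em 670 nm) is monitored 30 min at room temperature until minimal. Peptide is then added and the fluorescence rise followed as depolarization. Three trials, each in duplicate.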

Staphylococcus aureus [5] = assay: Induction of cell membrane disruption in methicillin-resistant Staphylococcus aureus ATCC 33591 assessed as increase in PI-positive cells at 5 ug/ml incubated for 2 hrs by DAPI and PI dye based fluorescence microscopy; type: organism-based
In short: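 Mid-log MRSA is incubated at 37 °C with peptide (5 µg/mL); the methods give 4 h and the legend gives 2 h. Cells are pelleted (3000g, 15 min) and PBS-washed. They are stained with DAPI (10 µg/mL, 0 °C, 15 min, dark), washed, then stained with PI (5 µg/mL). Untreated cells serve as controls. Imaged by optical microscopy at 100×.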

Staphylococcus aureus [6] = assay: Bactericidal activity against methicillin-resistant Staphylococcus aureus ATCC 33591 assessed as reduction in bacterial colonies formation at 12.5 ug/ml incubated for 120 min followed by dilution of the suspension and further incubation for 20 hrs on agar plate by time kill assay; type: functional, organism-based
In short: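 Bacteria are exposed to a range of peptide concentrations and sampled at 0, 10, 20, 30, 60 and 120 min. At each time point 100 µL of suspension is taken, diluted, and plated on agar for 20 h at 37 °C. Colonies are counted and expressed as log CFU/mL versus time. Done in triplicate.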

Compound | MIC (Staphylococcus aureus [1]) | also measured
CCCCCCCCCCCCCC(=O)N[C@@H](CCCCN)C(=O)NCCN([C@@H](C)C(N)=O)S(=O)(=O)c1ccc(Cl)cc1 | 5 µg/mL (≈ 7.76 µM) | 
CCCCCCCCCCCCCCCC(=O)N[C@@H](CCCCN)C(=O)NCCN([C@@H](C)C(=O)NCCN([C@@H](C)C(N)=O)S(=O)(=O)c1ccccc1)S(=O)(=O)c1ccccc1 | 2 µg/mL (≈ 2.24 µM) | 
CCCCCCCCCCCCCCCC(=O)N[C@@H](CCCCN)C(=O)NCCN([C@@H](C)C(N)=O)S(=O)(=O)c1ccc(Cl)cc1 | 1 µg/mL (≈ 1.49 µM) | HC50 at 1 h [2]: 62.5 µg/mL; selectivity ratio [3]: 62.5; Activity (Staphylococcus aureus [4]): Active; Activity (Staphylococcus aureus [5]): Active; Activity (Staphylococcus aureus [6]): Active
CCCCCCCC(=O)N[C@@H](CCCCN)C(=O)NCCN([C@@H](C)C(N)=O)S(=O)(=O)c1ccc(Cl)cc1 | > 25 µg/mL | 
CCCCCCCCCCCCCCCC(=O)N[C@@H](CCCCN)C(=O)NCCN([C@@H](C)C(=O)NCCN([C@@H](C)C(=O)NCCN([C@@H](C)C(N)=O)S(=O)(=O)c1ccccc1)S(=O)(=O)c1ccccc1)S(=O)(=O)c1ccccc1 | 10 µg/mL (≈ 8.72 µM) | 
CCCCCCCCCCCCCCCC(=O)N[C@@H](CCCCN)C(=O)NCCN([C@@H](C)C(=O)NCCN([C@@H](C)C(=O)NCCN([C@@H](C)C(N)=O)S(=O)(=O)c1ccc(Cl)cc1)S(=O)(=O)c1ccc(Cl)cc1)S(=O)(=O)c1ccc(Cl)cc1 | > 25 µg/mL | 
CCCCCCCCCCCCCCCC(=O)N[C@@H](CCCCN)C(=O)NCCN([C@@H](C)C(N)=O)S(=O)(=O)c1ccccc1 | 5 µg/mL (≈ 7.84 µM) | 
CCCCCCCCCC(=O)N[C@@H](CCCCN)C(=O)NCCN([C@@H](C)C(N)=O)S(=O)(=O)c1ccc(Cl)cc1 | > 25 µg/mL | 
CCCCCCCCCCCCCCCC(=O)N[C@@H](CCCCN)C(=O)NCCN([C@@H](C)C(=O)NCCN([C@@H](C)C(N)=O)S(=O)(=O)c1ccc(Cl)cc1)S(=O)(=O)c1ccc(Cl)cc1 | 10 µg/mL (≈ 10.4 µM) | 
CCCCCCCCCCCCCCCC(=O)N[C@@H](CCCCN)C(=O)NCCN([C@@H](C)C(=O)NCCN([C@@H](C)C(N)=O)S(=O)(=O)c1ccc(Br)cc1)S(=O)(=O)c1ccc(Br)cc1 | 5 µg/mL (≈ 4.76 µM) | 
CCCCCCCCCCCCCCCC(=O)N[C@@H](CCCCN)C(=O)NCCN([C@@H](C)C(=O)NCCN([C@@H](C)C(=O)NCCN([C@@H](C)C(N)=O)S(=O)(=O)c1ccc(Br)cc1)S(=O)(=O)c1ccc(Br)cc1)S(=O)(=O)c1ccc(Br)cc1 | > 25 µg/mL | 
CCCCCCCCCCCC(=O)N[C@@H](CCCCN)C(=O)NCCN([C@@H](C)C(N)=O)S(=O)(=O)c1ccc(Cl)cc1 | 5 µg/mL (≈ 8.11 µM) | 
CCCCCCCCCCCCCCCC(=O)N[C@@H](CCCCN)C(=O)NCCN([C@@H](C)C(N)=O)S(=O)(=O)c1ccc(Br)cc1 | 2 µg/mL (≈ 2.79 µM) | 
